According to PubChem BioAssay AID2247 (Johns Hopkins Ion Channel Center, 2010):
In all, about 300,000 compounds went through this assay and about 1,200 (0.4%) were called active.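 How the source made its calls: active means B-score over 3 SD under the library average, no early fluorescence shift, positive overall ratio signal; inactive means the rest.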 The entries come from a sample that favours actives as a whole.

These molecules were tested against Short transient receptor potential channel 4 (Mus musculus) (UniProt Q9QUQ5) (assay: inhibitors of mouse TRPC4 channel, primary screen, Fluo4 calcium, HEK293 TRPC4beta/mu-opioid cells (AID 2247)). Conditions: DAMGO-evoked Fluo4 calcium flux, at 10 µM; hits give low values.
Short transient receptor potential channel 4 (Mus musculus), sequence (Q9QUQ5 whole entry, looked up): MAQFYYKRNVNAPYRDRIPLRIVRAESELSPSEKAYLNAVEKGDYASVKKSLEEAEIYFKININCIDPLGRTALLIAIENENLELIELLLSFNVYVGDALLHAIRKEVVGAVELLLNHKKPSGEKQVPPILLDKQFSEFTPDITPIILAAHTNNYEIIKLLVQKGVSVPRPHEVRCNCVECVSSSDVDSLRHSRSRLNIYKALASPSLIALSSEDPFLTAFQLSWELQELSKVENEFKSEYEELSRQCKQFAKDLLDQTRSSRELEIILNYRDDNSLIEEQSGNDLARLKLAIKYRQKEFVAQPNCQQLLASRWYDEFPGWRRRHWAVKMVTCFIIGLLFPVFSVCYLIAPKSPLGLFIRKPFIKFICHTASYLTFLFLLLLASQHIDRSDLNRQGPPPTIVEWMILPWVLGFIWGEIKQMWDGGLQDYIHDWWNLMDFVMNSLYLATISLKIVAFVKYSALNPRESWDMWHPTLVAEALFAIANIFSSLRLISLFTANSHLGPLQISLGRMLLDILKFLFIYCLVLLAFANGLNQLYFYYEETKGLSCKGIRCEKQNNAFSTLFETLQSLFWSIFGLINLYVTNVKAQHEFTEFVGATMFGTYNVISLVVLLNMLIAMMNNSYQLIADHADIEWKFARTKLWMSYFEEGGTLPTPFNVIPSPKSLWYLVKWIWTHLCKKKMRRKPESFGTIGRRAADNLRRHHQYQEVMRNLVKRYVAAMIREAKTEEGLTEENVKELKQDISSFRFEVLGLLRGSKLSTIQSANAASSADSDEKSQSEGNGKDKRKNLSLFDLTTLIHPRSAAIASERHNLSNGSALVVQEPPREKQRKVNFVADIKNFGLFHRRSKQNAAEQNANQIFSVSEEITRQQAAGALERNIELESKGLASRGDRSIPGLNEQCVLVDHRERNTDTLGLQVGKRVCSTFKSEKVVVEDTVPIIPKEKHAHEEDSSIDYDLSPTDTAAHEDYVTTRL
Summary of the method: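 test system = HEK293 cells with stable TRPC4beta plus mu-opioid receptor expression | detection = Fluo4 Ca2+ flux fluorescence | read-out = integrated fluorescence ratio relative to baseline, converted to per-well B score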
With `CCOC(=O)C1(Cc2ccc(Cl)cc2)CCN(C(C)CCn2cccn2)CC1` (stereo not given) the B-score was -6 (active).
In the case of `OCC#CC[N+]1(CC#Cc2ccccc2)CCCC1`, the B-score was “inactive”.
For `c1ccc(CCN2CCC3(CC2)OCCO3)cc1`, the B-score was “inactive”.
With `COC(=O)C1=C(c2cc3ccccc3s2)C[C@@H]2CC[C@H]1N2C(=O)NCc1cccc2ccccc12` the B-score was “inactive”.
`COc1ccc(C(=O)C2CN(C)CC2C(=O)c2ccc(OC)cc2)cc1` (stereo not given) was tested, and the B-score was “inactive”.
`COc1ccc(N=Cc2c(O)n(C)c(=O)[nH]c2=O)cc1` was tested, and the B-score was “inactive”.
With `O=c1[nH]c(CN2CC=C(c3ccccc3)CC2)nc2scc(-c3cccs3)c12` the B-score was “inactive”.
`CNCC(O)c1cc(F)c(OCc2ccccc2)c(OCc2ccccc2)c1F` (stereo not given) was tested, and the B-score was “inactive”.
For `N#CC1=C(N)Oc2c(c(=O)oc3ccccc23)C1c1ccccc1OC(=O)c1cccs1` (stereo not given), the B-score was “inactive”.
For `CN1CCC(OC(=O)c2cccc(F)c2)CC1`, the B-score was “inactive”.
In the case of `CN(C)CC1CCCCC1=O` (stereo not given), the B-score was “inactive”.
In the case of `COC(=O)C1=C(c2cc3ccccc3s2)C[C@@H]2CC[C@H]1N2C(=O)NCCO`, the B-score was -6 (active).
`CSc1ccc(C(=O)C2CCCN(Cc3ccn[nH]3)C2)cc1` (stereo not given) was tested, and the B-score was “inactive”.
`CC(=O)N(C1=NCCCS1)c1ccccc1F` was tested, and the B-score was “inactive”.
With `COC(=O)C1=C(c2cc3ccccc3s2)C[C@@H]2CC[C@H]1N2C(=O)NC(C)C` the B-score was “inactive”.
`Cc1ccc(C2CN(C)CC2C(=O)c2ccc(F)cc2)cc1` (stereo not given) was tested, and the B-score was -6 (active).
With `CCC(=NCc1ccco1)c1c(O)n(Cc2ccccc2)c(=O)[nH]c1=O` the B-score was “inactive”.
With `COc1ccc(CN2CCN(c3ccccc3F)CC2)c(OC)c1` the B-score was “inactive”.
With `CCOC(=O)C1(CCc2ccccc2)CCN(Cc2ccco2)CC1` the B-score was -8 (active).
In the case of `CCOc1cccc(=NC2CCCCC2)c2c(C)[nH]c(C)c12`, the B-score was “inactive”.
